pIC50: −log10 of the molar value. Each block holds one compound with its values, some of them ahead of it.
Tests used:
[1] = biological target: Aldo-keto reductase family 1 member B1 (Rattus norvegicus, UniProt P07943); experiment: Inhibitory concentration to aldose reductase (ALR-2) obtained from rat lens
Rattus norvegicus [2] = organism: Rattus norvegicus; experiment: Effect of the treatment on day 20 with ophthalmic solution (3%)on development of nuclear cataract in severely galactosemic rats; format: functional
In short: (§1)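 Sprague Dawley albino rats (45-55 g), 15 per group of equal average body weight, fed 50% D-galactose diet with ad libitum food and water. Eyedrops given four times daily in the precorneal region, starting 1 day before the switch to galactose chow. Vehicle controls were run on galactose and on normal diet. Lenses were checked by slit-lamp after 1% atropine mydriasis, and animals with nuclear cataract (central white opacity) were counted.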

Rattus norvegicus [3] = organism: Rattus norvegicus; experiment: Effect of the treatment on day 21 with ophthalmic solution (3%) on development of nuclear cataract in severely galactosemic rats; format: functional; in short: as §1
Rattus norvegicus [4] = organism: Rattus norvegicus; experiment: Effect of the treatment on day 11 with ophthalmic solution (3%)on development of nuclear cataract in severely galactosemic rats; format: functional; in short: as §1
Rattus norvegicus [5] = organism: Rattus norvegicus; experiment: Effect of the treatment on day 12 with ophthalmic solution (3%)on development of nuclear cataract in severely galactosemic rats; format: functional; in short: as §1
Rattus norvegicus [6] = organism: Rattus norvegicus; experiment: Effect of the treatment on day 14 with ophthalmic solution (3%)on development of nuclear cataract in severely galactosemic rats; format: functional; in short: as §1
Rattus norvegicus [7] = organism: Rattus norvegicus; experiment: Effect of the treatment on day 15 with ophthalmic solution (3%)on development of nuclear cataract in severely galactosemic rats; format: functional; in short: as §1
Rattus norvegicus [8] = organism: Rattus norvegicus; experiment: Effect of the treatment on day 16 with ophthalmic solution (3%)on development of nuclear cataract in severely galactosemic rats; format: functional; in short: as §1
Rattus norvegicus [9] = organism: Rattus norvegicus; experiment: Effect of the treatment on day 17 with ophthalmic solution (3%)on development of nuclear cataract in severely galactosemic rats; format: functional; in short: as §1
Rattus norvegicus [10] = organism: Rattus norvegicus; experiment: Effect of the treatment on day 18 with ophthalmic solution (3%)on development of nuclear cataract in severely galactosemic rats; format: functional; in short: as §1
Rattus norvegicus [11] = organism: Rattus norvegicus; experiment: Effect of the treatment on day 19 with ophthalmic solution (3%)on development of nuclear cataract in severely galactosemic rats; format: functional; in short: as §1
Rattus norvegicus [12] = organism: Rattus norvegicus; experiment: Effect of the treatment on day 13 with ophthalmic solution (3%)on development of nuclear cataract in severely galactosemic rats; format: functional; in short: as §1
Rattus norvegicus [13] = organism: Rattus norvegicus; experiment: Effect of the treatment on day 21 with ophthalmic solution (1%) on development of nuclear cataract in severely galactosemic rats; format: functional; in short: as §1
Rattus norvegicus [14] = organism: Rattus norvegicus; experiment: Effect of the treatment on day 11 with ophthalmic solution (1%)on development of nuclear cataract in severely galactosemic rats; format: functional; in short: as §1
Rattus norvegicus [15] = organism: Rattus norvegicus; experiment: Effect of the treatment on day 12 with ophthalmic solution (1%)on development of nuclear cataract in severely galactosemic rats; format: functional; in short: as §1
Rattus norvegicus [16] = organism: Rattus norvegicus; experiment: Effect of the treatment on day 13 with ophthalmic solution (1%)on development of nuclear cataract in severely galactosemic rats; format: functional; in short: as §1
Rattus norvegicus [17] = organism: Rattus norvegicus; experiment: Effect of the treatment on day 14 with ophthalmic solution (1%)on development of nuclear cataract in severely galactosemic rats; format: functional; in short: as §1
Rattus norvegicus [18] = organism: Rattus norvegicus; experiment: Effect of the treatment on day 15 with ophthalmic solution (1%)on development of nuclear cataract in severely galactosemic rats; format: functional; in short: as §1
Rattus norvegicus [19] = organism: Rattus norvegicus; experiment: Effect of the treatment on day 16 with ophthalmic solution (1%)on development of nuclear cataract in severely galactosemic rats; format: functional; in short: as §1
Rattus norvegicus [20] = organism: Rattus norvegicus; experiment: Effect of the treatment on day 17 with ophthalmic solution (1%)on development of nuclear cataract in severely galactosemic rats; format: functional; in short: as §1
Rattus norvegicus [21] = organism: Rattus norvegicus; experiment: Effect of the treatment on day 18 with ophthalmic solution (1%)on development of nuclear cataract in severely galactosemic rats; format: functional; in short: as §1
Rattus norvegicus [22] = organism: Rattus norvegicus; experiment: Effect of the treatment on day 19 with ophthalmic solution (1%)on development of nuclear cataract in severely galactosemic rats; format: functional; in short: as §1
Rattus norvegicus [23] = organism: Rattus norvegicus; experiment: Effect of the treatment on day 20 with ophthalmic solution (1%)on development of nuclear cataract in severely galactosemic rats; format: functional; in short: as §1

Structure (SMILES): Cc1ccc(Cn2c3ccccc3n3c(=O)c(=O)n(CC(=O)O)nc23)cc1
pIC50 [1]: 4.88

Structure (SMILES): CC(C)OC(=O)Cn1nc2n(Cc3ccccc3)c3ccccc3n2c(=O)c1=O
Nuclear cataract (Rattus norvegicus [2]): 40% | Nuclear cataract (Rattus norvegicus [3]): 40% | Nuclear cataract (Rattus norvegicus [4]): 0% | Nuclear cataract (Rattus norvegicus [5]): 10% | Nuclear cataract (Rattus norvegicus [6]): 10% | Nuclear cataract (Rattus norvegicus [7]): 10% | Nuclear cataract (Rattus norvegicus [8]): 10% | Nuclear cataract (Rattus norvegicus [9]): 10% | Nuclear cataract (Rattus norvegicus [10]): 40% | Nuclear cataract (Rattus norvegicus [11]): 40% | Nuclear cataract (Rattus norvegicus [12]): 10%

Structure (SMILES): O=C(O)CN/N=c1\n(Cc2ccc(F)cc2)c2ccccc2n1C(=O)C(=O)O
pIC50 [1]: 4.83

Structure (SMILES): COc1ccc(Cn2c3ccccc3n3c(=O)c(=O)n(CC(=O)O)nc23)cc1
pIC50 [1]: 4.37

Structure (SMILES): CCCn1/c(=N\NCC(=O)O)n(C(=O)C(=O)O)c2ccccc21
pIC50 [1]: 4.33

Structure (SMILES): Cn1c2ccccc2n2c(=O)c(=O)n(CC(=O)O)nc12
pIC50 [1]: 4.61

Structure (SMILES): Cn1c2ccccc2n2c(=O)c(CC(=O)O)nnc12
pIC50 [1]: 4.77

Structure (SMILES): Cn1/c(=N\NCC(=O)O)n(C(=O)C(=O)O)c2ccccc21
pIC50 [1]: 3.96

Structure (SMILES): O=C(O)Cn1nc2n(CC(=O)O)c3ccccc3n2c(=O)c1=O
pIC50 [1]: 4.87

Structure (SMILES): O=C(O)CN/N=c1\n(Cc2ccc(F)c(F)c2)c2ccccc2n1C(=O)C(=O)O
pIC50 [1]: 5.01

Structure (SMILES): O=C(O)CN/N=c1\n(Cc2ccc(Cl)cc2)c2ccccc2n1C(=O)C(=O)O
pIC50 [1]: 5.00

Structure (SMILES): O=C(O)CN/N=c1\n(Cc2ccc(Br)cc2F)c2ccccc2n1C(=O)C(=O)O
pIC50 [1]: 4.90

Structure (SMILES): O=C(O)Cc1nnc2n(Cc3ccccc3)c3ccccc3n2c1=O
pIC50 [1]: 5.26

Structure (SMILES): COc1ccc(Cn2/c(=N\NCC(=O)O)n(C(=O)C(=O)O)c3ccccc32)cc1
pIC50 [1]: 4.35

Structure (SMILES): O=C(O)Cn1nc2n(Cc3ccc(C(F)(F)F)cc3)c3ccccc3n2c(=O)c1=O
pIC50 [1]: 4.62

Structure (SMILES): O=C(O)CN/N=c1\n(CC(=O)O)c2ccccc2n1C(=O)C(=O)O
pIC50 [1]: 3.63

Structure (SMILES): O=C(O)Cc1nnc2nc3ccccc3n2c1O
pIC50 [1]: 4.44

Structure (SMILES): CCCn1c2ccccc2n2c(=O)c(=O)n(CC(=O)O)nc12
pIC50 [1]: 4.43

Structure (SMILES): Cc1ccc(Cn2/c(=N\NCC(=O)O)n(C(=O)C(=O)O)c3ccccc32)cc1
pIC50 [1]: 4.34

More lines, main results first:

pIC50 [1]: 6.44
Structure (SMILES): O=C(O)Cn1nc2n(Cc3ccccc3)c3ccccc3n2c(=O)c1=O
Nuclear cataract (Rattus norvegicus [2]): 50% | Nuclear cataract (Rattus norvegicus [3]): 50% | Nuclear cataract (Rattus norvegicus [4]): 0% | Nuclear cataract (Rattus norvegicus [5]): 0% | Nuclear cataract (Rattus norvegicus [6]): 10% | Nuclear cataract (Rattus norvegicus [7]): 10% | Nuclear cataract (Rattus norvegicus [8]): 10% | Nuclear cataract (Rattus norvegicus [9]): 10% | Nuclear cataract (Rattus norvegicus [10]): 40% | Nuclear cataract (Rattus norvegicus [11]): 40% | Nuclear cataract (Rattus norvegicus [12]): 0%

pIC50 [1]: 7.30
Structure (SMILES): COc1ccc2c(C(=S)N(C)CC(=O)O)cccc2c1C(F)(F)F [TOLRESTAT]
Nuclear cataract (Rattus norvegicus [2]): 0% | Nuclear cataract (Rattus norvegicus [13]): 47% | Nuclear cataract (Rattus norvegicus [3]): 0% | Nuclear cataract (Rattus norvegicus [14]): 0% | Nuclear cataract (Rattus norvegicus [4]): 0% | Nuclear cataract (Rattus norvegicus [15]): 0% | Nuclear cataract (Rattus norvegicus [5]): 0% | Nuclear cataract (Rattus norvegicus [16]): 0% | Nuclear cataract (Rattus norvegicus [17]): 23% | Nuclear cataract (Rattus norvegicus [6]): 0% | Nuclear cataract (Rattus norvegicus [18]): 32% | Nuclear cataract (Rattus norvegicus [7]): 0% | Nuclear cataract (Rattus norvegicus [19]): 32% | Nuclear cataract (Rattus norvegicus [8]): 0% | Nuclear cataract (Rattus norvegicus [20]): 32% | Nuclear cataract (Rattus norvegicus [9]): 0% | Nuclear cataract (Rattus norvegicus [21]): 43% | Nuclear cataract (Rattus norvegicus [10]): 0% | Nuclear cataract (Rattus norvegicus [22]): 43% | Nuclear cataract (Rattus norvegicus [11]): 0% | Nuclear cataract (Rattus norvegicus [23]): 47% | Nuclear cataract (Rattus norvegicus [12]): 0%

pIC50 [1]: 5.34
Structure (SMILES): O=C(O)Cn1nc2n(Cc3ccc(F)cc3)c3ccccc3n2c(=O)c1=O

pIC50 [1]: 5.35
Structure (SMILES): O=C(O)Cn1nc2n(Cc3ccc(Br)cc3F)c3ccccc3n2c(=O)c1=O

pIC50 [1]: 5.35
Structure (SMILES): O=C(O)CN/N=c1\n(Cc2ccccc2)c2ccccc2n1C(=O)C(=O)O

pIC50 [1]: 5.35
Structure (SMILES): O=C(O)Cn1nc2n(Cc3ccc(F)c(F)c3)c3ccccc3n2c(=O)c1=O

pIC50 [1]: 5.38
Structure (SMILES): O=C(O)Cn1nc2n(Cc3ccc(Cl)cc3)c3ccccc3n2c(=O)c1=O

pIC50 [1]: 5.58
Structure (SMILES): O=C(O)CN/N=c1\n(Cc2ccc(C(F)(F)F)cc2)c2ccccc2n1C(=O)C(=O)O

Source: ChEMBL document CHEMBL1134301, “[1,2,4]Triazino[4,3-a]benzimidazole acetic acid derivatives: a new class of selective aldose reductase inhibitors” (J Med Chem, 2001)
